# Data: ChEMBL document CHEMBL1128294, “Farnesyl derivatives of rigid carboxylic acids-inhibitors of ras-dependent cell growth” (J Med Chem, 1995)
# Test system: EJ; call rule not given here
# Test: The highest nontoxic concentration for human Ha-ras-transformed rat 1 (EJ) cells was determined by MTT staining method
# Type: functional
# How it was run: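 EJ (Ha-ras-transformed Rat1) cultures treated with compound were stained with MTT to detect live cells, with trypan blue also used to detect dead cells. The value reported is the highest concentration without toxicity.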
row,Compound,Cytotoxic endpoint
1,CC(C)=CCC/C(C)=C/CC/C(C)=C/CSc1ccc(N)cc1C(=O)O,25 µM
2,CC(C)=CCC/C(C)=C/CC/C(C)=C/CSc1ncccc1C(=O)O,200 µM
3,CC(C)=CCC/C(C)=C/CC/C(C)=C/CNc1ccc(Cl)c(C(=O)O)c1,200 µM
4,CC(C)=CCC/C(C)=C/CC/C(C)=C/CSc1ccccc1C(=O)O [SALIRASIB],200 µM

# Test system: EJ
# Test: Effective concentration required for 50% inhibition of growth of human Ha-ras-transformed rat 1 (EJ)cells
# Type: functional, cell-based
# How it was run: (§1)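 Ha-ras-transformed Rat1 (EJ) cells grown in DMEM/10% FCS with compound in 0.1% DMSO (vehicle controls 0.1% DMSO), 7-day cultures. Cell number by direct counting gives dose–response curves, and EC50 is the concentration giving 50% growth inhibition. Means of three to five determinations ±SD.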
row,Compound,EC50
1,CC(C)=CCC/C(C)=C/CC/C(C)=C/CSc1ncccc1C(=O)O,126 µM
2,CC(C)=CCC/C(C)=C/CC/C(C)=C/CNc1ccc(Cl)c(C(=O)O)c1,30.8 µM
3,CC(C)=CCC/C(C)=C/CC/C(C)=C/CSc1ccccc1C(=O)O [SALIRASIB],7.5 µM

# Test system: EJ
# Test: Effective concentration required for 50% inhibition of growth of human Ha-ras-transformed rat 1 (EJ)cells; not active at 200 uM
# Type: functional, cell-based
# How it was run: as §1
row,Compound,EC50
1,CC(C)=CCC/C(C)=C/CC/C(C)=C/CSc1ccc(N)cc1C(=O)O,Not Active

# Biological target: Protein-S-isoprenylcysteine O-methyltransferase (Rattus norvegicus) (UniProt Q9WVM4)
# Sequence (Q9WVM4 whole entry): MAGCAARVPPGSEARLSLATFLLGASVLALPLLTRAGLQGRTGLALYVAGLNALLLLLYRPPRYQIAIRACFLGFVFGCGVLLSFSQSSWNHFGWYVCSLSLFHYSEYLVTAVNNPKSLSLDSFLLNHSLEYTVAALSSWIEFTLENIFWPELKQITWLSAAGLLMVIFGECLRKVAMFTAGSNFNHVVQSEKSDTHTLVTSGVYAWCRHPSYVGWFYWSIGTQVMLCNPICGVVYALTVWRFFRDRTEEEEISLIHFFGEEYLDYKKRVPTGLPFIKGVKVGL
# Test: In vitro inhibition of Prenylated protein methyltransferase of rat brain cerebellar synaptosomes was assessed from the amount of [3H]-methyl esters formed in 15 min
# Type: subcellular
# How it was run: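 Compounds at 150 μM final were tested as methyl acceptors. Enzyme source was rat brain cerebellar synaptosomes (100 μg protein) with 25 μM [methyl-3H]AdoMet ([…]) as methyl donor. Read-out was [3H]methyl esters formed in 15 min, in quadruplicate, ±SEM. Detection limit about 3 pmol.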
row,Compound,Amount formed
1,CCC(=O)SC/C=C(\C)CC/C=C(\C)CCC=C(C)C,26.3 pmol
2,CC(C)=CCC/C(C)=C/CC/C(C)=C/CSc1ccccc1C(=O)O [SALIRASIB],0.76 pmol

# Now from value to compound:
row,Amount formed,Compound
1,52.5 pmol,CC(=O)N(C/C=C(\C)CC/C=C(\C)CCC=C(C)C)C(CS)C(=O)O (stereo not drawn)
2,0.89 pmol,CC(C)=CCC/C(C)=C/CC/C(C)=C/CSc1ccc(N)cc1C(=O)O
3,0.73 pmol,CC(C)=CCC/C(C)=C/CC/C(C)=C/CSc1ncccc1C(=O)O
4,0.37 pmol,CC(C)=CCC/C(C)=C/CC/C(C)=C/CNc1ccc(Cl)c(C(=O)O)c1

# Biological target: Protein-S-isoprenylcysteine O-methyltransferase (Rattus norvegicus, UniProt Q9WVM4)
# Sequence (Q9WVM4 whole entry): as above
# Test: Ability to inhibit prenylated protein methyltransferase (PPMTase) in cell free systems
# How it was run: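 PPMTase source: rat cerebellum synaptosomal membranes (100 μg protein). Substrate 50 μM AFC with 25 μM [methyl-3H]AdoMet, 37 °C for 15 min, with and without a range of inhibitor concentrations, run in duplicate. Activity with drug is expressed as percent of activity without drug, and Ki is derived from the inhibition curves.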
row,Compound,Ki
1,CC(C)=CCC/C(C)=C/CC/C(C)=C/CSc1ccc(N)cc1C(=O)O,72.8 µM
2,CC(C)=CCC/C(C)=C/CC/C(C)=C/CSc1ncccc1C(=O)O,14.9 µM
3,CC(C)=CCC/C(C)=C/CC/C(C)=C/CNc1ccc(Cl)c(C(=O)O)c1,8 µM
4,CC(C)=CCC/C(C)=C/CC/C(C)=C/CSc1ccccc1C(=O)O [SALIRASIB],2.8 µM
